In the library only some 1.5% were active in any assay of this set; here they are far more common.
CSN deneddyl inh: inhibitors of human CSN-mediated cullin deneddylation | Q92905 | Purified CSN, SCF-Nedd8-OG deneddylation, fluorescence polarization | inhibition, % at 12.5 µM | 0.38% of 360,000 active;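 active means pattern-corrected inhibition above about 35%, with an unprinted fluorescence ratio check between 0.5 and 1.5, limit read from the data, passing the limit was not always enough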;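 further: 0% = enzyme with substrate and 100% = substrate without enzyme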
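Material: purified human Csn5 enzyme expressed in HEK293T cells / Medium: Tris buffer pH 7.5, NaCl, DTT, Tween-20, trehalose, ovalbumin / Compound dosing: 12.5 µM single point / Schedule: 90 min incubation of compound, enzyme and substrate at room temperature / Signal: fluorescence polarization of the substrate / Control set: no-enzyme wells high, enzyme-with-substrate wells low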
EBNA-1 inh: blocks EBNA-1 binding to DNA; 0.34% of 300,000 active; inhibition, % at 14.8 µM; EBNA-1 DNA binding, fluorescence polarization; in the data active means inhibition above about 28%
LANA-H2B inh: blocks KSHV LANA binding to histone H2A/H2B. 0.6% of 320,000 active. inhibition, % (no concentration beside the values). cell-free LANA-H2A/H2B peptide, fluorescence polarization. AID 2629; in the data active means inhibition mostly above about 10%, no sharp cut-off; inactive means mostly below about 6.7%
Bfl-1 A1 inh: inhibitors of the anti-apoptotic protein A1, read as caspase activation. AID 2462. MEF A1-2A-BIM cells, Caspase-Glo 3/7 luminescence, 3 h; percent of clofoctol response, vehicle zero. caspase activation, % (concentration not given with the values). 0.066% of 330,000 active;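 active means over half of replicate activation scores above 10%, or exactly half above 10 with the replicate mean above 10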
ZTA DNA inh: blocks Epstein-Barr virus ZTA, an EBNA-1 counter-screen. P03206. 0.15% of 320,000 active. AID 2234. inhibition, % at 11 µM. ZTA-DNA binding, fluorescence polarization; in the data active means inhibition above about 33%
HNF4A DNA FP: change in binding of human HNF4 alpha to DNA. P41235. HNF4a-FITC DNA binding, fluorescence polarization, 1 h. activity change, % at 10 µM. 0.3% of 360,000 active. AID 1224865; in the data active means activity change above about 30%, passing the limit was not always enough
* hit, by the source's call; . = no result shown; + = active, no number; ! = a repeat was not active.

SMILES	CSN deneddyl inh	EBNA-1 inh	LANA-H2B inh	Bfl-1 A1 inh	ZTA DNA inh	HNF4A DNA FP
CN1CCN(C(=O)c2cnc(Cc3c[nH]c4ccccc34)c(I)c2)CC1	62*	.	.	.	.	7
COC(=O)c1cc(S(=O)(=O)N2CCCC2=O)c(Cl)cc1Cl	3	-3	17	1	-23	3
O=C(O)c1ccc2c(c1)C(=O)N(CCc1c[nH]c3ccccc13)C2=O	-4	.	2	-5	.	3
CCCCCCCC/C=C\CCCCCCCC(=O)NCCO	-7	6	6	0	-17	2
O=C(COC(=O)c1cccnc1Cl)Nc1ccc(N2CCCCC2)cc1	1	.	+	0	4	-2
Cc1cc(C(=O)COC(=O)c2cc(Cl)c(O)c(Cl)c2)c(C)n1C	42*	.	2	-1	-11	-23
CC(NC(=O)C(=O)NCCC1=CCCCC1)c1ccccc1 (stereo not drawn)	0	7	2	0	10	2
COCCN1C(=O)CCC1(C)C(=O)NC1CCCCC1 (stereo not drawn)	121*	.	.	.	.	-1
O=C(NCCc1ccc(Cl)cc1)C1CCC(=O)N1Cc1ccccc1Cl (stereo not drawn)	-1	-9	13*	0	-4	-1
COc1ccc(C)cc1NC(=O)C1CC(=O)N(Cc2ccco2)C1 (stereo not drawn)	-4	-4	13*	1	-25	-3
Cc1ccc(-n2nc3c(c2NC(=O)c2ccc4c(c2)OCO4)CS(=O)C3)c(C)c1 (stereo not drawn)	-5	-10	13	0	12	2
O=C(O)Cc1ccc(O)c(F)c1	-6	3	47*!	0	-15	1
N#Cc1cnc(NN)nc1	1	-8	165*	0	4	3
CCCCCCCC/C=C\CCCCCCCC(=O)NCCc1ccc(O)c(O)c1	-3	-1	2	12*	26	-1
CCCCn1c(NC(=O)c2ccc(F)cc2)c(C#N)c2nc3ccccc3nc21	.	-19	-7	0	10	.
CCOc1ccc(CCNC(=O)COC(=O)CCC(=O)c2cccs2)cc1OCC	38*	.	-2	3	.	-1
Cc1ccc(N=Cc2cc3c(cc2O)OC(N)=C(C#N)C3c2ccccc2)cc1 (stereo not drawn)	4	-1	9	0	-1	22
CC(C)OCCCNC(=O)CN1C(=O)CSc2ccc(S(=O)(=O)N3CCCCC3)cc21	4	-5	22*	-1	1	1
O=C1C(=Cc2cccn2-c2ccccc2)C(=O)c2ccccc21	17	-4	127*	-1	6	15
CCOc1ccccc1CN1CCNC(=O)C1CC(=O)NCc1nc(C)cs1 (stereo not drawn)	1	.	2	0	.	-4
NC(=O)COC(=O)c1ccc2noc(-c3ccccc3)c2c1	6	-20	-4	0	-7	6
Nc1cccc2c1C(=O)N(C(=O)c1ccco1)C2=O	2	1	3	0	-17	-3
COCCCNc1c2c3c(cccc3[nH]c1=O)C(=O)c1ccccc1-2	-74	-7	123*	0	-8	-103
CCc1ccc2nc3sc(C(=O)N4CCc5ccccc54)c(N)c3cc2c1	.	-8	-2	0	-1	.
O=C(CSc1nc2ccccc2c(=O)n1-c1ccccc1)N1CCCc2ccccc21	-1	3	-4	0	10	2
SMILES	CSN deneddyl inh	EBNA-1 inh	LANA-H2B inh	Bfl-1 A1 inh	ZTA DNA inh	HNF4A DNA FP
O=C1N=C(N2CCCC2)CN1c1ccccc1	4	-6	2	0	-12	0
CCOc1ccc(-n2c(SCC(=O)N3CCc4ccccc43)nnc2-c2c[nH]c3ccccc23)cc1	141*	17	-5	0	-9	38*
O=C(CCN1C(=O)/C(=C\c2cccs2)SC1=S)Nc1nccs1	8	-10	-14	0	-3	38*
COC(=O)c1c(NC(=O)c2ccco2)sc2c1CCC2	-3	-15	-3	0	-5	64*
O=C1NC[C@H](CC2CCCCC2)N(CCc2cccc(F)c2)C1=O	38*	14	-2	-1	-3	4
COc1ccc(N=C2NC(=O)/C(=C/c3ccco3)S2)cc1	7	6	0	0	-6	0
COC(=O)C[C@@H]1C=C[C@H](NC(=O)c2ccccc2)[C@@H](CO)O1	-2	.	.	.	.	1
CCN=C1S/C(=C\c2cn(CC)c3ccccc23)C(=O)N1CC	2	8	-3	-3	16	-1
COc1ccccc1C1CC(c2cccc(NS(C)(=O)=O)c2)=NN1S(=O)(=O)c1ccccc1 (stereo not drawn)	22	-1	-1	0	9	81*
CCOC(=O)c1ccccc1NC(=O)COC(=O)CN1C(=O)C2CC=CCC2C1=O (stereo not drawn)	1	2	162*	0	-6	-5
C/C(=N\NC(=O)c1ccncc1)c1cc2ccccc2oc1=O	2	-18	-2	-1	4	2
COc1ccc(C(=O)/C=C/Nc2ccc([N+](=O)[O-])cc2C)c(OC)c1	8	-2	0	-2	-6	19
Cc1ccc(C(=O)/C=C/C(=O)c2ccc(C)cc2)cc1	22	6	-3	9.9*	11	-1
CNCCCC12CCC(c3ccccc31)c1ccccc12	5	2	9.6*!	0	-9	0
COc1ccc2cc(C(=O)N/N=C/c3sc4ccccc4c3O)ccc2c1	66	-4	-7	-1	-6	133
COc1ccc(-c2nc(SC(CC(=O)NCCO)c3cccs3)n[nH]2)cc1 (stereo not drawn)	-2	-4	0	1	7	-1
Cc1ccc(C(=O)Nc2ccc(S(=O)(=O)NC3=NCCCCC3)cc2)cc1S(=O)(=O)N1CCOCC1	-4	.	4	0	13	0
C=CCN1C(=O)c2cccc3c(N4CCCCC4)ccc(c23)C1=O	-66	-5	3	0	4	-22
COc1cc(NC(=O)c2ccc(Cl)cc2Cl)ccc1NC(=O)c1cccs1	0	21	-5	0	-27	-1
CN(C)CCNC(=O)C(=O)Nc1cc2c3c(c1)CCC(=O)N3CCC2	-5	-6	-4	0	-18	3
CN(C)c1ccc(/C=C(\Cl)c2nc3ccccc3s2)cc1	23	1	4	-8	17	46*
C[C@@H]1O[C@@H](O[C@@H]2[C@@H](O)[C@H](OCCc3ccc(O)c(O)c3)O[C@H](CO)[C@H]2OC(=O)/C=C/c2ccc(O)c(O)c2)[C@H](O)[C@H](O)[C@H]1O	1	.	-1	1	.	2
CC(=O)N1CCC(N2CCN(c3ccccc3F)CC2)CC1	-2	-3	17*	0	-3	-1
Cc1ccc(S(=O)(=O)N2CCN(c3nc(C(C)C)c4c(c3C#N)CC(C)(C)OC4)CC2)cc1	5	88*	-5	1	70*	6
CC(=O)c1ccc(N2CCN(S(=O)(=O)c3ccc4c(c3)CCC(=O)N4)CC2)cc1	-4	.	.	.	.	1

Bioassay records (PubChem BioAssay)
